Measured values taken from ChEMBL document CHEMBL1926598, “Synthesis, anti-inflammatory activity and ulcerogenic liability of novel nitric oxide donating/chalcone hybrids” (Bioorg Med Chem, 2012).

Legend:
[1] = Induction of nitric oxide release at 0.1 mM after 1 hr in phosphate buffer at pH 7.4 by Griess assay; format: physicochemical; conditions: pH 7.4, 1 h, 100 µM
Outline: (§1)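 Compound at a final 10^-4 M with 0.5 mM N-acetylcysteine in phosphate buffer pH 7.4 at 37 °C. Reaction mixture treated with Griess reagent (sulfanilamide, N-naphthylethylenediamine, phosphoric acid), 10 min at room temperature, absorbance read at 546 nm. Sodium nitrite standards (10–80 nmol/mL) used for calibration. NO reported as mol/mol, n = 4 reaction mixtures.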

[2] = Induction of nitric oxide release at 0.1 mM after 2 hrs in phosphate buffer at pH 7.4 by Griess assay; format: physicochemical; conditions: pH 7.4, 2 h, 100 µM; outline: as §1
[3] = Induction of nitric oxide release at 0.1 mM after 3 hrs in phosphate buffer at pH 7.4 by Griess assay; format: physicochemical; conditions: pH 7.4, 3 h, 100 µM; outline: as §1
[4] = Induction of nitric oxide release at 0.1 mM after 4 hrs in phosphate buffer at pH 7.4 by Griess assay; format: physicochemical; conditions: pH 7.4, 4 h, 100 µM; outline: as §1
[5] = Induction of nitric oxide release at 0.1 mM after 5 hrs in phosphate buffer at pH 7.4 by Griess assay; format: physicochemical; conditions: pH 7.4, 5 h, 100 µM; outline: as §1
[6] = Induction of nitric oxide release at 0.1 mM after 6 hrs in phosphate buffer at pH 7.4 by Griess assay; format: physicochemical; conditions: pH 7.4, 6 h, 100 µM; outline: as §1
[7] = Induction of nitric oxide release at 0.1 mM in 0.1 N HCl buffer at pH 1.0 by Griess assay; format: physicochemical; conditions: pH 1, 100 µM
Outline: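 Griess procedure as at neutral pH, but in 0.1 N HCl pH 1 in place of phosphate buffer. Compound at a final 10^-4 M with N-acetylcysteine, 37 °C. Absorbance read at 546 nm against sodium nitrite standards (10–80 nmol/mL). Release expressed relative to a theoretical 1 mol NO/mol compound.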

[8] = tested on: Rattus norvegicus; assay: Antiinflammatory activity in albino rat assessed as inhibition of carrageenan-induced paw edema at 100 mg/kg, po administered 30 mins prior to challenge measured after 1 hr relative to untreated control; format: functional
Outline: (§2)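 Adult male albino rats (120–140 g), groups of four, fasted 24 h with water allowed. Test compound suspended in 0.5% w/v CMC in water, given orally at 100 mg/kg; controls received CMC alone. After 30 min, 0.1 mL of 1% carrageenan in saline injected subplantar into right hind paw, saline into left. Paw thickness measured by caliper; % inhibition = [(VR−VL)control − (VR−VL)treated]/(VR−VL)control ×100; one-way ANOVA versus control.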

[9] = tested on: Rattus norvegicus; assay: Antiinflammatory activity in albino rat assessed as inhibition of carrageenan-induced paw edema at 100 mg/kg, po administered 30 mins prior to challenge measured after 2 hrs relative to untreated control; format: functional; outline: as §2
[10] = tested on: Rattus norvegicus; assay: Antiinflammatory activity in albino rat assessed as inhibition of carrageenan-induced paw edema at 100 mg/kg, po administered 30 mins prior to challenge measured after 3 hrs relative to untreated control; format: functional; outline: as §2
[11] = tested on: Rattus norvegicus; assay: Antiinflammatory activity in albino rat assessed as inhibition of carrageenan-induced paw edema at 100 mg/kg, po administered 30 mins prior to challenge measured after 4 hrs relative to untreated control; format: functional; outline: as §2
[12] = tested on: Rattus norvegicus; assay: Antiinflammatory activity in albino rat assessed as inhibition of carrageenan-induced paw edema at 100 mg/kg, po administered 30 mins prior to challenge measured after 5 hrs relative to untreated control; format: functional; outline: as §2
[13] = tested on: Rattus norvegicus; assay: Antiinflammatory activity in albino rat assessed as inhibition of carrageenan-induced paw edema at 100 mg/kg, po administered 30 mins prior to challenge measured after 3 hrs relative to indomethacin; format: functional; set-up: scale not given: the % may be the effect or the level left
Outline: (§3)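 Carrageenan paw edema in male albino rats (120–140 g, n = 4, fasted 24 h), compound 100 mg/kg po in 0.5% CMC 30 min before subplantar 1% carrageenan (0.1 mL). Percent edema inhibition at the stated hour from right minus left paw thickness versus the CMC control, then expressed as a percentage of the indomethacin (100 mg/kg) response at the same time.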

[14] = tested on: Rattus norvegicus; assay: Gastric toxicity in albino rat assessed as ulcer index at 100 mg/kg, po after 5 hrs; format: organism-based; set-up: dose 100 mg/kg, route oral; conditions: in vivo
Outline: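 Rats dosed orally at 100 mg/kg in 0.5% CMC (n = 4). Stomach lesions counted and graded by area: level I <1 mm², II 1–3 mm², III >3 mm². Ulcer index = 1×(level I count) + 2×(level II) + 3×(level III). Mean ± SEM; one-way ANOVA versus control.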

[15] = tested on: Rattus norvegicus; assay: Gastric toxicity in albino rat assessed as abnormal morphology of fundic gland at 100 mg/kg, po after 5 hrs by hematoxylin and eosin staining; format: organism-based; set-up: dose 100 mg/kg, route oral; conditions: in vivo
Outline: (§4)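 Stomach sections from control and treated rats were dewaxed and hydrated through graded alcohols. They were stained with haematoxylin 5–7 min, differentiated 5–10 s in 1% HCl in 70% alcohol, then stained with 1% eosin for 10 min. Mucosa of the fundic stomach was examined by light microscopy.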

[16] = tested on: Rattus norvegicus; assay: Gastric toxicity in albino rat assessed as edema at 100 mg/kg, po after 5 hrs by hematoxylin and eosin staining; format: organism-based; set-up: dose 100 mg/kg, route oral; conditions: in vivo; outline: as §4
[17] = tested on: Rattus norvegicus; assay: Gastric toxicity in albino rat assessed as vasodilation of blood capillaries at 100 mg/kg, po after 5 hrs by hematoxylin and eosin staining; format: organism-based; set-up: dose 100 mg/kg, route oral; conditions: in vivo; outline: as §4
[18] = tested on: Rattus norvegicus; assay: Gastric toxicity in albino rat assessed as loss of mucosal membrane at the area of ulceration at 100 mg/kg, po after 5 hrs by hematoxylin and eosin staining; format: organism-based; set-up: dose 100 mg/kg, route oral; conditions: in vivo; outline: as §4
[19] = tested on: Rattus norvegicus; assay: Gastric toxicity in albino rat assessed as structural damage in mucosal membrane at 100 mg/kg, po after 5 hrs by hematoxylin and eosin staining; format: organism-based; set-up: dose 100 mg/kg, route oral; conditions: in vivo; outline: as §4
[20] = tested on: Rattus norvegicus; assay: Antiinflammatory activity in albino rat assessed as inhibition of carrageenan-induced paw edema at 100 mg/kg, po administered 30 mins prior to challenge measured after 4 hrs relative to indomethacin; format: functional; set-up: scale not given: the % may be the effect or the level left; outline: as §3
[21] = tested on: Rattus norvegicus; assay: Gastric toxicity in albino rat assessed as capillary inflammatory cells appearance at 100 mg/kg, po after 5 hrs by hematoxylin and eosin staining; format: organism-based; set-up: dose 100 mg/kg, route oral; conditions: in vivo; outline: as §4
[22] = tested on: Rattus norvegicus; assay: Gastric toxicity in albino rat assessed as degeneration of fundic gland at 100 mg/kg, po after 5 hrs by hematoxylin and eosin staining; format: organism-based; set-up: dose 100 mg/kg, route oral; conditions: in vivo; outline: as §4
[23] = tested on: Rattus norvegicus; assay: Gastric toxicity in albino rat assessed as apoptotic glandular epithelial cells appearance at 100 mg/kg, po after 5 hrs by hematoxylin and eosin staining; format: organism-based, Epithelial cell; set-up: dose 100 mg/kg, route oral; conditions: in vivo; outline: as §4

Activity [1]	Activity [2]	Activity [3]	Activity [4]	Activity [5]	Activity [6]	Activity [7]	Compound	inhibition in vivo at 100 mg/kg [8]	inhibition in vivo at 100 mg/kg [9]	inhibition in vivo at 100 mg/kg [10]	inhibition in vivo at 100 mg/kg [11]	inhibition in vivo at 100 mg/kg [12]	Activity [13]	UI [14]	further results
0.32 mol/mol	0.37 mol/mol	0.54 mol/mol	0.73 mol/mol	0.75 mol/mol	0.73 mol/mol	Not Active	O=C(CO[N+](=O)[O-])Nc1ccc(C(=O)/C=C/c2ccc(Cl)cc2)cc1	42%	57%	69%	67%	60%	89%	2.5	Activity [15]: Non-toxic; Activity [16]: Non-toxic; Activity [17]: Non-toxic
0.27 mol/mol	0.31 mol/mol	0.48 mol/mol	0.66 mol/mol	0.68 mol/mol	0.59 mol/mol	Not Active	COc1ccc(/C=C/C(=O)c2ccc(NC(=O)CO[N+](=O)[O-])cc2)cc1	33%	49%	53%	51%	46%	69%	5.8	–
0.39 mol/mol	0.45 mol/mol	0.6 mol/mol	0.64 mol/mol	0.73 mol/mol	0.67 mol/mol	Not Active	O=C(CO[N+](=O)[O-])Nc1ccc(C(=O)/C=C/c2ccc3c(c2)OCO3)cc1	38%	45%	61%	55%	54%	79%	3	–
0.15 mol/mol	0.28 mol/mol	0.37 mol/mol	0.59 mol/mol	0.63 mol/mol	0.59 mol/mol	Not Active	O=C(CO[N+](=O)[O-])Nc1ccc(C(=O)/C=C/c2ccco2)cc1	34%	36%	48%	40%	39%	61%	7	–
0.13 mol/mol	0.16 mol/mol	0.46 mol/mol	0.35 mol/mol	0.28 mol/mol	0.16 mol/mol	Not Active	CC(O[N+](=O)[O-])C(=O)Nc1ccc(C(=O)/C=C/c2ccc(Cl)cc2)cc1 (configuration not stated)	45%	55%	62%	61%	56%	80%	3.5	Activity [18]: Toxic; Activity [19]: Toxic
0.11 mol/mol	0.12 mol/mol	0.37 mol/mol	0.17 mol/mol	0.15 mol/mol	0.14 mol/mol	Not Active	COc1ccc(/C=C/C(=O)c2ccc(NC(=O)C(C)O[N+](=O)[O-])cc2)cc1 (configuration not stated)	43%	46%	50%	43%	35%	65%	8	–
0.1 mol/mol	0.14 mol/mol	0.4 mol/mol	0.28 mol/mol	0.15 mol/mol	0.12 mol/mol	Not Active	CC(O[N+](=O)[O-])C(=O)Nc1ccc(C(=O)/C=C/c2ccc3c(c2)OCO3)cc1 (configuration not stated)	45%	40%	59%	54%	53%	77%	4	–
0.09 mol/mol	0.11 mol/mol	0.38 mol/mol	0.13 mol/mol	0.11 mol/mol	0.09 mol/mol	Not Active	CC(O[N+](=O)[O-])C(=O)Nc1ccc(C(=O)/C=C/c2ccco2)cc1 (configuration not stated)	41%	48%	54%	49%	49%	69%	5.7	–
0.55 mol/mol	0.98 mol/mol	1.22 mol/mol	1.295 mol/mol	1.5 mol/mol	0.87 mol/mol	Not Active	O=C(COCc1c(-c2ccccc2)no[n+]1[O-])Nc1ccc(C(=O)/C=C/c2ccc(Cl)cc2)cc1	38%	48%	66%	75%	62%	–	1	Activity [20]: 91%; Activity [21]: Non-toxic; Activity [19]: Non-toxic
0.5 mol/mol	0.71 mol/mol	0.86 mol/mol	0.89 mol/mol	1.26 mol/mol	0.75 mol/mol	Not Active	O=C(COCc1c(-c2ccccc2)no[n+]1[O-])Nc1ccc(C(=O)/C=C/c2ccc3c(c2)OCO3)cc1	34%	55%	62%	72%	70%	–	1.3	Activity [20]: 87%
–	–	–	–	–	–	–	COc1ccc2c(c1)c(CC(=O)O)c(C)n2C(=O)c1ccc(Cl)cc1 [INDOMETHACIN]	56%	70%	78%	83%	87%	–	45.5	Activity [18]: Toxic; Activity [22]: Toxic; Activity [21]: Toxic; Activity [23]: Toxic
